Measurements from the EternaBench riboswitch data.

Tested on: MS2 coat protein
Experiment: apparent Kd, MS2 coat protein; higher = weaker binding; RNA-MaP array; FMN 200 µM where present
Summary of the method: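 Two titrations, one without ligand and one with constant ligand, were run with SNAP-549-labelled MS2 coat protein from 0.7 or 1.5 nM, doubling to 3 µM. The targets were designs transcribed by stalled E. coli RNA polymerase on Illumina sequencing-chip clusters, in 100 mM Tris-HCl pH 7.5, 80 mM KCl, 4 mM MgCl2, BSA, DTT, yeast tRNA and Tween-20. The apparent Kd is the median of filtered per-cluster binding-curve fits, with green signal normalised to red-channel RNA signal and control-cluster median Fmax.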

[1] = designed as: OFF switch for flavin mononucleotide, no ligand
[2] = ligand present: flavin mononucleotide, designed as: OFF switch for flavin mononucleotide
[3] = designed as: ON switch for flavin mononucleotide, no ligand
[4] = ligand present: flavin mononucleotide, designed as: ON switch for flavin mononucleotide

Sequence | apparent Kd [1] | apparent Kd [2] | apparent Kd [3] | apparent Kd [4]
UCUGGUCGAGGAUAUGCAUUCGUGCUUCGGCACGUAAGGUCACAUGAGGAUCACCCAUGUAGAAGGCGACCAGA | 19.6 nM | 35.9 nM |  | 
GGAUAGUGUCGUUAUCCGUAGCGAACAUGAGGAUCACCCAUGUAGGAUAUGUUAUUAAACUAAUAACAGAAGGGCGUUGGUCUC | 121 nM | 147 nM |  | 
AGGUACAUGAGGAUCACCCAUGUAAGAGACCUCAUGCGAUGUAGAAGGAUAAUCCGAGAAGAGGUAUAGGAUAUACAUGAGAAA | 177 nM | 149 nM |  | 
AAAGUAGGAGGAUAUACAUAGAUACAGAUACAUGUAGACGUACAUGAGGAUCACCCAUGUAGAAGGCCUAUGUA | 65.9 nM | 212 nM |  | 
AGACGGAGCUGAGGAUAUACAUGAGGAUCACCCAUGUAAGAUCUCCAGGAAACUGGAGAUCAAAAGUAGAAGGCAGCUCCGUCA | 15.1 nM | 23.1 nM |  | 
CCUUGUAGCGGAGGAUAUGGGCCUCACUCAGUCAAAGAGUGAGAAACAUGAGGAUCACCCAUGUCCCAGAAGGCCGCUGCUUGG |  |  | 17.8 nM | 12.8 nM
GUCGGAAACGACAAAAGUAGCAUACGAGAAGGCUGAUCCACGACAUGAGGAUCACCCAUGUAGUUAGAGGAUAUUGGAUGCUAC |  |  | 61.6 nM | 12.9 nM
UGUCGGAGCAGAGGAUAUUACAUGAGGAUCACCCAUGUAUGAACCAAUAGCUGGAUACAGCAAUGUAAGAAGGCUGCUCCGACA | 9.16 nM | 89.2 nM |  | 
AAAAAGCGAGGAUAUACAUGAGGAUCACCCAUGUCAAACGGUAAGACCGCAGGAAAAAGUAGAAGGCGCAAAAA | 61.5 nM | 98.5 nM |  | 
AGAAUGGGCGAGAAGGGAGUACAUGAGGAUCACCCAUGUGGUUGAUGGUGCUCAGGAUAUCGAAGGACCAGGGAGCGUCUCUGG | 185 nM | 302 nM |  | 
AGAAACUACGAGAAGGACAUGUGGUCCUUCGAAAACAUGAGGAUCACCCAUGUAGGAUAUCGUAGUUUCAGGAUCGUGAGAUCA | 18.2 nM | 4.37 nM |  | 
GGAUCGAUAGUGAGGAUAUACCACUGGAUACAGUGGUAGAAGGCACAUGAGGAUCACCCAUGUCCUAACGAUCC | 20.6 nM | 99.4 nM |  | 
GGUACUCAAAGAGUACCAAUACGAACAUGAGGAUCACCCAUGUAGGAUAUGCUACUCAAAGAGUAGCAGAAGGACGUGUGCCUU | 21.4 nM | 42.4 nM |  | 
GUGAACAUGAGGAUCACCCAUGUAGCUCACUGCCAGUGGCUACAGGAUAUAGCACUCCGAAGGUGCUAGAAGGGUGGCCUAGAA |  |  | 92.8 nM | 22.1 nM
UCAGGCUUCGAGAAGGACAUGAGGAUCACCCAUGUUAGUGUGAAGCAGCCGUGAGGCUGCAUCAUGUAGGAUAUCGGAGUCUGC | 25.5 nM | 189 nM |  | 
CACAAGAAAGUCGAAGGUUGAAGUAGAAGGACUAUAACAUGACAUGAGGAUCACCCAUGUGCCAAGUAGGAUAUGCUUUAAUCG | 7.7 nM | 7.38 nM |  | 
UCCUCUGUAUGAGGAUAUCCGAAUACGUGAGGCGCUGCCGGCUCAUCAUCAGGAGAAGGCAUACAUGAGGAUCACCCAUGUCGA | 141 nM | 63.3 nM |  | 
UACGGACAUGAGGAUCACCCAUGUGAGGAUAUCGGUACCGAUAGCAUAAUAUAAUCGGCGAGAAGGCACAGCGU | 32.7 nM | 42.8 nM |  | 
CCGGAAACGGGUAGCUCACAUGAGGAUCACCCAUGUGAAACACAGGAUAUGGAUCCUAAUUGGAUCCAGAAGGGUGUGAGCUAC |  |  | 58 nM | 20.3 nM
AAUUAUAUGUAGAAGGUACUAACAUAUGUGUUGUAAGGAUAUACCAAAUUAUUAGUUAUCAAGUUACAUGAGGAUCACCCAUGU |  |  | 12.3 nM | 7.36 nM
